Test results reported in article PMC3310921 (Bioorganic & medicinal chemistry, 2010).
Several values for one entry are separate records, joined by “and”; a condition that tells them apart may be missing. Identical values can stand only once. Entries after “also recorded” stand apart in the source; their conditions may differ. Like-named read-outs stand apart in the source and are kept apart here.

Experiments:
mice [1] = test: Murine toxicity study; type: in vivo; settings: for Neurotoxicity in mice (in words): 30, 100 and 300 mg/kg intraperitoneally, examined after 0.5 and 4 h
[2] = Cytotoxicity, average of the three normal cells; type: cell-based; settings: human, HGF, HPC and HPLF normal cells (average of the three)
In short: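 Human HGF gingival fibroblasts, HPC pulp cells and HPLF periodontal ligament fibroblasts were exposed to graded concentrations for 24 h, up to a maximum of 400 μM. CC50 is the concentration cutting viable cell number by 50%. It was read from dose–response curves from duplicate determinations, then averaged over the three normal cell types.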

HL-60 cells = test: Internucleosomal DNA fragmentation in HL-60 cells; type: cell-based, human; settings: 6 h incubation
HSC-2 cells = test: Internucleosomal DNA fragmentation in HSC-2 cells; type: cell-based, human; settings: 6 h incubation
In short: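 After 6 h exposure of HSC-2 cells (HL-60 in parallel), cellular DNA was examined for internucleosomal laddering against a DNA molecular-weight marker.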

caspase-3 in HL-60 cells = test: Caspase-3 activation in HL-60 cells; type: cell-based, human; settings: 5 h incubation
caspase-3 in HSC-2 cells = test: Caspase-3 activation in HSC-2 cells; type: cell-based, human; settings: 5 h incubation
In short: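 HSC-2 cells, with HL-60 run in parallel, were exposed to the test compound for 5 h, then assayed for caspase-3 activation. The reference was UV irradiation at 6 J/m²/min for 1 min, followed by 3 h incubation. Values are from n = 3.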

mice [3] = settings: recorded previously ref 25, cited from earlier work; for Neurotoxicity in mice (in words): 30, 100 and 300 mg/kg intraperitoneally, 0.5 and 4 h
[4] = tested on: HL-60 promyelocytic leukemia cells; settings: read-out: CC50 HL-60, human malignant cells, cited from earlier work
[5] = tested on: HPLF periodontal ligament fibroblasts; settings: read-out: CC50 HPLF; human normal cells; reported previously ref 26; cited from earlier work
HPC pulp cells = settings: read-out: CC50 HPC; human normal cells; reported previously ref 26; cited from earlier work
HGF gingival fibroblasts = settings: read-out: CC50 HGF; human normal cells; reported previously ref 26; cited from earlier work
[6] = tested on: HSC-2 squamous cell carcinoma cells; settings: read-out: CC50 HSC-2, human malignant cells, cited from earlier work
[7] = tested on: HSC-4 squamous cell carcinoma cells; settings: read-out: CC50 HSC-4; human malignant cells; reported previously ref 27; cited from earlier work
mice [8] = settings: cited from earlier work
[9] = 100 mg/kg intraperitoneally, 0.5 h
[10] = 300 mg/kg intraperitoneally, 0.5 h

O=C1/C(=C/c2ccccc2)CCC/C1=C\c1ccccc1[N+](=O)[O-] [Compound 1a]
Neurotoxicity in mice (in words) (mice [1]): did not display any neurotoxic symptoms | CC50 at 24 h [2]: 45 µM

O=C1/C(=C/c2ccc(F)cc2)CCC/C1=C\c1ccccc1[N+](=O)[O-] [Compound 1b]
CC50 at 24 h [2]: 53 µM

O=C1/C(=C/c2ccc(Cl)cc2)CCC/C1=C\c1ccccc1[N+](=O)[O-] [Compound 1c]
Induction of internucleosomal DNA fragmentation (HL-60 cells): induced the internucleosomal DNA fragmentation | Number of animals demonstrating neurological deficit/number of treated mice (mice [1]; 300 mg/kg intraperitoneally, 4 h): half or more | Induction of internucleosomal DNA fragmentation (HSC-2 cells): no evidence | Activation of caspase-3 (caspase-3 in HL-60 cells): concentration-dependent activation of caspase-3 | Activation of caspase-3 (caspase-3 in HSC-2 cells): no evidence

COc1ccc(/C=C2\CCC/C(=C\c3ccccc3[N+](=O)[O-])C2=O)cc1 [Compound 1f]
CC50 at 24 h [2]: > 395 µM

COc1cc(/C=C2\CCC/C(=C\c3ccccc3[N+](=O)[O-])C2=O)cc(OC)c1OC [Compound 1g]
CC50 at 24 h [2]: 53 µM

O=C1/C(=C/c2ccccc2)CCC/C1=C\c1cccc([N+](=O)[O-])c1 [Compound 2a]
Number of animals demonstrating neurological deficit/number of treated mice (mice [1]; [9]): 2/8 | Number of animals demonstrating neurological deficit/number of treated mice (mice [1]; [10]): half or more and 2/4 | Neurotoxicity in mice (in words) (mice [1]): Marginal neurotoxicity | CC50 at 24 h [2]: 19 µM

O=C1/C(=C/c2ccc(F)cc2)CCC/C1=C\c1cccc([N+](=O)[O-])c1 [Compound 2b]
Number of animals demonstrating neurological deficit/number of treated mice (mice [1]; [9]): 1/8 | CC50 at 24 h [2]: 39 µM

O=C1/C(=C/c2ccc(Cl)cc2)CCC/C1=C\c1cccc([N+](=O)[O-])c1 [Compound 2c]
CC50 at 24 h [2]: 32 µM

CN(C)c1ccc(/C=C2\CCC/C(=C\c3cccc([N+](=O)[O-])c3)C2=O)cc1 [Compound 2d]
Number of animals demonstrating neurological deficit/number of treated mice (mice [1]; [9]): 1/8 | Number of animals demonstrating neurological deficit/number of treated mice (mice [1]; [10]): 1/4

Cc1ccc(/C=C2\CCC/C(=C\c3cccc([N+](=O)[O-])c3)C2=O)cc1 [Compound 2e]
Neurotoxicity in mice (in words) (mice [1]): did not display any neurotoxic symptoms | CC50 at 24 h [2]: > 331 µM

COc1ccc(/C=C2\CCC/C(=C\c3cccc([N+](=O)[O-])c3)C2=O)cc1 [Compound 2f]
Number of animals demonstrating neurological deficit/number of treated mice (mice [1]; 30 mg/kg intraperitoneally, 0.5 h): 1/4 | Neurotoxicity in mice (in words) (mice [1]): Marginal neurotoxicity | CC50 at 24 h [2]: > 262 µM

COc1cc(/C=C2\CCC/C(=C\c3cccc([N+](=O)[O-])c3)C2=O)cc(OC)c1OC [Compound 2g]
CC50 at 24 h [2]: > 379 µM

O=C1/C(=C/c2ccccc2)CCC/C1=C\c1ccc([N+](=O)[O-])cc1 [Compound 3a]
Neurotoxicity in mice (in words) (mice [1]): did not display any neurotoxic symptoms | CC50 at 24 h [2]: 259 µM

O=C1/C(=C/c2ccc(F)cc2)CCC/C1=C\c1ccc([N+](=O)[O-])cc1 [Compound 3b]
Number of animals demonstrating neurological deficit/number of treated mice (mice [1]; [9]): 1/8 | Neurotoxicity in mice (in words) (mice [1]): Marginal neurotoxicity | CC50 at 24 h [2]: > 375 µM

O=C1/C(=C/c2ccc(Cl)cc2)CCC/C1=C\c1ccc([N+](=O)[O-])cc1 [Compound 3c]
Neurotoxicity in mice (in words) (mice [3]): did not display any neurotoxic symptoms; also recorded: no neurotoxicity

CN(C)c1ccc(/C=C2\CCC/C(=C\c3ccc([N+](=O)[O-])cc3)C2=O)cc1 [Compound 3d]
Number of animals demonstrating neurological deficit/number of treated mice (mice [1]; [9]): 2/8

Cc1ccc(/C=C2\CCC/C(=C\c3ccc([N+](=O)[O-])cc3)C2=O)cc1 [Compound 3e]
Number of animals demonstrating neurological deficit/number of treated mice (mice [1]; [10]): half or more and 3/4 | CC50 at 24 h [2]: > 280 µM

COc1ccc(/C=C2\CCC/C(=C\c3ccc([N+](=O)[O-])cc3)C2=O)cc1 [Compound 3f]
CC50 ([4]; reported previously ref 26): > 400 µM | CC50 [5]: > 400 µM | CC50 (HPC pulp cells): > 400 µM | CC50 (HGF gingival fibroblasts): > 400 µM | CC50 ([6]; reported previously ref 26): > 400 µM

COc1cc(/C=C2\CCC/C(=C\c3ccc([N+](=O)[O-])cc3)C2=O)cc(OC)c1OC [Compound 3g]
Number of animals demonstrating neurological deficit/number of treated mice (mice [3]; [9]): 2/8 | Neurotoxicity in mice (in words) (mice [3]): Marginal neurotoxicity

O=C1CCCC/C1=C\c1ccccc1[N+](=O)[O-] [Compound 4a]
Number of animals demonstrating neurological deficit/number of treated mice (mice [1]; [10]): 1/4 | Neurotoxicity in mice (in words) (mice [1]): Marginal neurotoxicity | CC50 at 24 h [2]: 146 µM

O=C1CCCC/C1=C\c1cccc([N+](=O)[O-])c1 [Compound 4b]
Number of animals demonstrating neurological deficit/number of treated mice (mice [1]; [10]): 1/4 | CC50 at 24 h [2]: 60 µM

COc1ccc(/C=C2\CCC/C(=C\c3ccc([N+](=O)[O-])cc3)C2=O)c(OC)c1OC [Compound 5a, 6-(4-Nitrobenzylidene)-2-(2,3,4-trimethoxybenzylidene) cyclohexanone]
Neurotoxicity in mice (in words) (mice [1]): did not display any neurotoxic symptoms

COc1cc(OC)c(OC)cc1/C=C1\CCC/C(=C\c2ccc([N+](=O)[O-])cc2)C1=O [Compound 5b, 6-(4-Nitrobenzylidene)-2-(2,4,5-trimethoxybenzylidene) cyclohexanone]
Number of animals demonstrating neurological deficit/number of treated mice (mice [1]; [9]): 1/8 | Number of animals demonstrating neurological deficit/number of treated mice (mice [1]; [10]): 1/4 | Neurotoxicity in mice (in words) (mice [1]): Marginal neurotoxicity

N[C@@H](Cc1ccc(N(CCCl)CCCl)cc1)C(=O)O [Melphalan, reference compound]
CC50 ([4]; reported previously ref 27): 6 µM | CC50 [7]: 81 µM | LD50 (mice [8]): 4.0 mg/kg | CC50 ([6]; reported previously ref 27): 35 µM
